This is an account of results in ChEMBL document CHEMBL4257543, “Structural optimization and antibacterial evaluation of rhodomyrtosone B analogues against MRSA strains” (Medchemcomm, 2018).

In brackets after ≈: the same amount, converted by molar mass. Activity calls are given as the source filed them.

One may read the IC50 as the concentration needed to halve the response being measured. The MIC is the smallest concentration in the dilution series that meets the test's criterion for growth inhibition.

For one series, the system named is MCF7. Description: Cytotoxicity against human MCF7 cells by MTT assay. It is filed as cell-based. The method in brief: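 MTT viability assay after 24 h exposure to compound at 1.5625–100 µg mL⁻¹; control cells received DMSO at 0.5% (highest test-well level); IC50 given as mean ± SD of at least triplicate runs.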
For orientation: Formazan colour is commonly taken as a measure of viable cells.

Series [1] relates to Staphylococcus aureus. Description: Induction of morphological changes in methicillin-resistant Staphylococcus aureus JCSC 4788 assessed as cytoplasmic membrane disruption at 4 times MIC measured after 3 hrs scanning electron microscopic analysis. Format: functional, organism-based. The method in brief:
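Exponential-phase MRSA JCSC 4788 treated at 37 °C and washed. Cells prefixed overnight in 0.1 M phosphate pH 7.2 with 2% glutaraldehyde and 2.5% paraformaldehyde, then post-fixed in 1% OsO4 for 2 h. Samples ethanol-dehydrated, freeze-dried, gold-coated and imaged by SEM.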

The next series relates to Enterococcus faecalis. Put plainly: Antibacterial activity against Enterococcus faecalis ATCC 29212 by micro dilution susceptibility test. Format: functional. The procedure, abridged: (§1)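 Microbroth dilution MIC in Mueller–Hinton broth following CLSI guidelines, with vancomycin as positive control; assays run at least in triplicate.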
The subject of series [2] is Staphylococcus aureus. Description: Selectivity ratio of MIC for methicillin-resistant Staphylococcus aureus 85/2082 to MIC for methicillin-resistant Staphylococcus aureus JCSC 4788. Format: functional.
The next series relates to Paenibacillus polymyxa. Description: Antibacterial activity against Bacillus polymyxa GIM 1.467 by micro dilution susceptibility test. Format: functional. The method in brief: as §1
In series [3] the test system is Staphylococcus aureus. Description: Bactericidal activity against methicillin-resistant Staphylococcus aureus JCSC 4788 assessed as bacterial killing at 4 MIC measured within 0.5 hrs by time kill assay relative to control. Format: functional. The procedure, abridged: (§2)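 Time-kill per CLSI: overnight MRSA JCSC 4788 adjusted in 0.85% NaCl to 10^6–10^7 CFU mL−1 and exposed to 0.5×, 1×, 2× and 4× MIC at 35 °C, vancomycin as comparator. Viable plate counts at 0.5, 2, 4, 8 and 24 h; two independent experiments.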

The next series has as its system Bacillus cereus. Description: Antibacterial activity against Bacillus cereus ATCC 10876 by micro dilution susceptibility test. It is filed as functional. The procedure, abridged:
as §1

Series [4] concerns Staphylococcus aureus. Put plainly: Antibacterial activity against methicillin-resistant Staphylococcus aureus N315 by micro dilution susceptibility test. Format: functional. The method in brief: (§3)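 Microbroth dilution MIC in Mueller–Hinton broth following CLSI guidelines, vancomycin as positive control; resazurin added as visible growth indicator. Assays run at least in triplicate.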

Series [5] relates to Staphylococcus aureus. Put plainly: Antibacterial activity against methicillin-resistant Staphylococcus aureus JCSC 4469 by micro dilution susceptibility test. Format: functional. The method in brief:
as §3

In a further series the test system is Salmonella typhi. Description: Antibacterial activity against Salmonella typhi CMCC 44102 by micro dilution susceptibility test. Format: functional, Salmonella enterica subsp. enterica serovar Typhi. Particulars: Salmonella enterica. The procedure, abridged:
as §3

Series [6] relates to Staphylococcus aureus. Description: Induction of membrane disruption in methicillin-resistant Staphylococcus aureus JCSC 4788 assessed as increase in fluorescence intensity at MIC measured after 3 hrs by SYTOX green dye based fluorescence assay. Format: functional, organism-based. The procedure, abridged:
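Exponential-phase MRSA JCSC 4788 washed and set to OD620 0.4 in 0.85% NaCl, exposed to serial compound concentrations for 3 h, then 3 μM SYTOX Green for 20 min. Fluorescence read at ex 504/em 523 nm with melittin as positive control and vancomycin as comparator; mean ± SD, n = 3.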

The nature of series [7]: Selectivity ratio of IC50 for human MCF7 cells to MIC for methicillin-resistant Staphylococcus aureus JCSC 4788. It is filed as toxicity. The procedure, abridged:
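Ratio of 24 h MTT cytotoxicity IC50 (compound 1.5625–100 μg mL−1, 0.5% DMSO control) to MIC against MRSA JCSC 4788 from CLSI microbroth dilution in MHB; IC50 values expressed as mean ± SD.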

Series [8] concerns Staphylococcus aureus. Put plainly: Bactericidal activity against methicillin-resistant Staphylococcus aureus JCSC 4788 assessed as reduction in colony forming units at 2 times MIC measured after 2 hrs by time kill assay relative to control. It is filed as functional. Also on record: scale not given: the % may be the effect or the level left. The procedure, abridged:
as §2

The subject of series [9] is Staphylococcus aureus. Put plainly: Antibacterial activity against methicillin-resistant Staphylococcus aureus JCSC 2172 by micro dilution susceptibility test. It is filed as functional. The method in brief:
as §3

For the next series, the system named is Cutibacterium acnes. Description: Antibacterial activity against Propionicibacterium acnes ATCC 6919 by micro dilution susceptibility test. It is filed as functional. The procedure, abridged: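 Microbroth dilution MIC in Mueller–Hinton broth following CLSI guidelines; […]; resazurin added as visible growth indicator; vancomycin positive control; at least triplicate.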

The test system of series [10] is Staphylococcus aureus. Description: Antibacterial activity against methicillin-resistant Staphylococcus aureus JCSC 4744 by micro dilution susceptibility test. Format: functional. The procedure, abridged:
as §3

The next series concerns Shigella dysenteriae. Description: Antibacterial activity against Shigella dysenteriae CMCC 51252 by micro dilution susceptibility test. It is filed as functional. The method in brief: as §3
Series [11] has as its system Staphylococcus aureus. Put plainly: Selectivity ratio of MIC for methicillin-resistant Staphylococcus aureus NCTC 10442 to MIC for methicillin-resistant Staphylococcus aureus JCSC 4788. It is filed as functional.
The subject of series [12] is Staphylococcus aureus. Description: Bactericidal activity against methicillin-resistant Staphylococcus aureus JCSC 4788 assessed as bacterial killing at 2 MIC measured within 2 hrs by time kill assay relative to control. Format: functional. The procedure, abridged: as §2
In series [13] the test system is Staphylococcus aureus. Description: Induction of cytoplasmic membrane depolarization in methicillin-resistant Staphylococcus aureus JCSC 4788 at 0.5 to 2 times MIC measured within 1 min by Disc3(5) staining based fluorescence spectrophotometric method. Format: functional, organism-based. The procedure, abridged: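 Exponential-phase MRSA JCSC 4788 washed and set to OD620 0.1 in 5 mM HEPES pH 7. Cells loaded with 0.4 μM DiSC3(5) plus 100 mM KCl for 20 min at 37 °C with agitation. Compound added at 0.5–8× MIC and fluorescence followed at ex 660/em 670 nm; mean ± SD.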

For series [14], the system named is Staphylococcus epidermidis. Description: Antibacterial activity against Staphylococcus epidermidis ATCC 12228 by micro dilution susceptibility test. Format: functional. The method in brief:
as §1

In the series with MCF7, `CCCCCCCC(=O)c1c(O)cc(O)c2c1OC1=C(C(=O)C(C)(C)C(=O)C1(C)C)C2CC(C)C` (stereo unspecified) came in with an IC50 of 9.98 µg/mL (≈ 20.6 µM). Also, the result with Staphylococcus aureus [1], in the series on Staphylococcus aureus [6] and with Staphylococcus aureus [13] was Active. Besides, the MIC against Enterococcus faecalis is 0.25 µg/mL (≈ 0.516 µM); in the series with Paenibacillus polymyxa, above 32 µg/mL; with Bacillus cereus it was 0.5 µg/mL (≈ 1.03 µM); in the series on Staphylococcus aureus [4] it was 0.25 µg/mL (≈ 0.516 µM); in the series with Staphylococcus aureus [5], 0.25 µg/mL (≈ 0.516 µM); against Salmonella typhi it was above 32 µg/mL. Further, the MIC in the series on Staphylococcus aureus [9] was 0.25 µg/mL (≈ 0.516 µM); against Cutibacterium acnes it was 0.25 µg/mL (≈ 0.516 µM); against Staphylococcus aureus [10], 0.125 µg/mL (≈ 0.258 µM); in the series with Shigella dysenteriae, above 32 µg/mL; in [14], 0.25 µg/mL (≈ 0.516 µM). The values for the Selectivity ratio (in the series on Staphylococcus aureus [2]; in [7]; in the series on Staphylococcus aureus [11]) were 0.5 - 2, 39.9 and 0.5 - 2, respectively. The Activity in the series with Staphylococcus aureus [3] is reported as above 90%; with Staphylococcus aureus [8], 99.9%; with Staphylococcus aureus [12], above 90%.
